H69AR inhibit: growth inhibitors of human H69AR lung tumor cells; H69AR lung tumor viability, ATP luminescence, 72 h; active compounds read low; viability, % at 10 µM; 85,000 tested, 6% active; AID 598;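 active means viability at or below 40%; inactive means viability above 40%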;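 further: multidrug resistant small cell line overexpressing MRP-1 efflux transporter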
HCT116 bCat-KO: beta-catenin-lacking colon tumor cell growth suppression | HCT116 beta-catenin knockout viability, CellTiter-Glo, 60 h; active compounds read low | viability, % at 10 µM | 140,000 tested, 1.5% active | AID 818;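 active means viability at or under a set limit, the compound median less 4 SD, cut at about 6% in these data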
HUVEC inhibit: blocks proliferation of human endothelial cells; 86,000 tested, 1.1% active; AID 648; HUVEC proliferation, CellTiter-Glo luminescence, 72 h; active compounds read low; viability, % at 10 µM (by protocol);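 active means viability at or below 30%; inactive means viability above 30%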
PTEN del growth: growth suppressors of cells with PTEN tumor suppressor deletion. HCT116 PTEN-null viability, CellTiter-Glo, 60 h; active compounds read low. viability, % at 10 µM. 140,000 tested, 1.2% active. AID 827;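 active means viability at or below a set limit, 4 SD under the median of all tested compounds, cut at about 3.7% in these data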;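 further: PTEN knockout HCT116 line with beta catenin targeted HCT116 as companion control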
Lung fibro prol: blocks proliferation of human lung fibroblasts; LL 47 human lung fibroblast viability, ATP luminescence; active compounds read low; 85,000 tested, 1.1% active; viability, % at 10 µM;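 active means viability at or below 50% in the single dose screen; inactive means viability above 50%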;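 further: compound exposure lasted 72 h before the ATP readout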
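Material: Human LL 47 lung fibroblast cells | Input: 1,150 cells/well | Buffer or medium: IMEM plus 15% FBS | Compound dosing: 0.1% DMSO in all compound wells | Times: Overnight cell rest, 72 h compound treatment at 37 °C | Signal: CellTiter-Glo luminescence measuring cellular ATP | Measure: % viability versus median cells-only luminescence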
Hits are given with their value; i = inactive; nt = not tested or not shown. Many of the other results were omitted from the sample, so hits are more common in it than they were.

SMILES	H69AR inhibit	HCT116 bCat-KO	HUVEC inhibit	PTEN del growth	Lung fibro prol
Cc1ccc2nc(/C(C#N)=C\c3ccc(N4CCCCC4)c([N+](=O)[O-])c3)[nH]c2c1	18	i	i	i	i
CCOc1ccc(NCc2nnc(SCC(=O)Nc3cc(C)on3)n2-c2ccc(OC)cc2)cc1	i	i	i	i	i
CCCCn1c(-c2nonc2N)nc2ccccc21	30	i	i	i	i
CC(C)(C)C1=CC(=O)C(N2CCOCC2)=CC1=O	nt	2.0	nt	2.0	nt
COc1ccccc1-c1nnc(SCC(=O)NC2CCS(=O)(=O)C2)n1CCc1ccccc1 (stereo unspecified)	nt	i	nt	i	nt
COc1ccc2oc3cc(C)[n+]([O-])c(-c4ccc(Cl)cc4)c3c2c1	nt	i	nt	i	nt
O=c1c2ccccc2c(C=Nc2cccc(S(=O)(=O)NCc3ccco3)c2)c(O)n1-c1ccc(Cl)cn1	nt	i	nt	i	nt
O=C(Nc1cnc2ccccc2c1)c1cccnc1	7.7	i	i	i	i
Cc1ccc(/C=c2\s/c(=C(/C#N)C(=O)N3CCCC3)n(Cc3ccco3)c2=O)s1	37	i	i	i	i
COc1cccc2cc(C(=O)NCc3ccco3)c(=O)oc12	nt	i	nt	i	nt
CC(NC(=O)/C(C#N)=C/c1ccc(Cl)c([N+](=O)[O-])c1)c1ccccc1 (stereo unspecified)	nt	1.6	nt	1.2	nt
O=C(COc1ccc(/C=N/NC(=O)c2ccccc2)cc1)Nc1ccc([N+](=O)[O-])cc1	nt	i	nt	i	nt
Clc1ccc(-n2ncc3c(NCc4cccs4)ncnc32)cc1	i	i	i	i	34
COC(=O)c1[nH]c2c(c1C)C(=O)CC(c1cccs1)C2 (stereo unspecified)	34.0	i	i	i	46.8
O=C(NCc1cccnc1)C(=O)NCC(c1ccco1)N1CCN(c2ccc(F)cc2)CC1 (stereo unspecified)	nt	i	nt	i	nt
Cc1cc(C)c(C)c(OCCCN(C)C)c1	nt	i	nt	i	nt
O=C(c1ccc2c3c(cccc13)C(=O)N(O)C2=O)N1CCCCC1	25	i	i	i	i
COc1cc(C2CC(=O)c3c([nH]c(C(=O)OCCOC(C)C)c3C)C2)cc(OC)c1OC (stereo unspecified)	nt	i	nt	i	nt
CC1CCC(C(=O)c2c(O)c3ccccc3oc2=O)CC1 (stereo unspecified)	i	i	12.7	i	i
COc1ccc(C2=NOC(C(=O)NCc3ccco3)C2)cc1 (stereo unspecified)	25	i	i	i	i
Cn1c(CSCc2ccc(Cl)c(Cl)c2)n[nH]c1=S	nt	i	nt	i	nt
S=C(Nc1ccccc1)Nc1nc2ccccc2n1CCOc1ccc(Br)cc1	nt	1.6	nt	2.1	nt
CCC1=Nc2cc(C(=O)NCCCOC)ccc2Sc2ccccc21	32	i	i	i	i
Oc1ccc(C=Nc2ccc(N3CCOCC3)cc2)c(O)c1	i	i	i	i	i
CC1CN(c2ncnc3c2oc2ccccc23)CC(C)O1 (stereo unspecified)	i	i	i	i	i
SMILES	H69AR inhibit	HCT116 bCat-KO	HUVEC inhibit	PTEN del growth	Lung fibro prol
CCOC(=O)c1c(C)oc2c1c(C(c1cccnc1)N1CCN(C)CC1)c(O)c1ccccc12 (stereo unspecified)	2.1	nt	8.4	nt	i
CC(C)(C)c1csc(NC(=O)c2ccc(Cl)s2)n1	i	i	i	i	i
Cc1sc2ncnc(Sc3nnnn3-c3ccccc3)c2c1C	0.9	i	25.9	i	10.5
CCN(CC)C(=S)SCC(=O)c1ccccc1	nt	i	nt	i	nt
COc1cc(/C=C/C(=O)c2ccc(O)cc2)ccc1OCC#N	nt	2.7	nt	1.7	nt
Cc1ccc(NC2=C(NC(=O)c3ccccc3)C(=O)c3ccccc3C2=O)cc1Cl	nt	5.7	nt	i	nt
Cc1cc(NC(=O)CSc2nc(-c3ccco3)cc(C(F)(F)F)n2)no1	nt	i	nt	i	nt
N#Cc1ccccc1Cn1cc(/C=C/[N+](=O)[O-])c2ccccc21	nt	2.1	nt	1.4	nt
COc1ccc(-c2cc(-c3nnc(COC(=O)CC4CC5CCC4C5)o3)c3ccccc3n2)cc1OC (stereo unspecified)	nt	i	nt	i	nt
CCN1CCN(c2cc(C)c3cc(NC(=O)c4ccc(OC)c(OC)c4)ccc3n2)CC1	19	i	i	i	42
CCOC(=O)c1[nH]c(C)c(C(=O)C(C)C)c1C	i	i	i	i	i
O=C(/C=C/Sc1ccccc1)c1ccccc1	2.2	2.1	i	1.4	8.3
N=c1c2c(-c3ccccc3)c(-c3ccccc3)oc2ncn1CCCN1CCOCC1	i	i	8.9	i	i
O=C(/C=C/c1cccc([N+](=O)[O-])c1)c1cccs1	nt	2.2	nt	1.5	nt
CCN(CC)S(=O)(=O)c1cccc(NC(=O)Nc2cccc(C(F)(F)F)c2)c1	nt	4.2	nt	3.2	nt
Cc1ccc(Cn2nnc3c(=O)[nH]c(C4CCN(S(=O)(=O)c5cc(C)ccc5C)CC4)nc32)cc1	32	i	i	i	i
Cc1cc(C(=O)N2CCN(c3ccccc3)CC2)c(C)o1	i	i	i	i	i
CCN1CN(Cc2ccco2)CNC1=S	nt	i	nt	i	nt
Cc1ccc(CN(c2ccc(C(=O)Nc3cccnc3)cc2)S(C)(=O)=O)cc1	i	i	i	i	i
N#C/C(=C/c1ccc(N2CCOCC2)o1)c1nc2ccccc2[nH]1	23	i	i	i	i
Cc1cc(C)n(-c2nnc3n2N=C(c2c[nH]c4ccccc24)CS3)n1	17.1	i	i	i	i
Cc1ccc(C(=O)NCC(=O)OCC(=O)/C=C2\N(C)c3ccccc3C2(C)C)cc1C	nt	i	nt	i	nt
CCc1nc(Sc2nnnn2-c2ccccc2)c2c3c(sc2n1)CCCC3	nt	4.9	nt	3.1	nt
Cc1ccc(OCCN2C(=O)NC3(CCc4ccccc4C3)C2=O)cc1 (stereo unspecified)	nt	i	nt	i	nt
O=S(=O)(Nc1cccc(-c2nc3cccnc3s2)c1)c1ccc2c(c1)OCCO2	i	i	i	i	i
SMILES	H69AR inhibit	HCT116 bCat-KO	HUVEC inhibit	PTEN del growth	Lung fibro prol
CC(C)c1ccccc1-n1c(SCc2cc(=O)oc3ccc4ccccc4c23)nnc1-c1cccnc1	nt	i	nt	i	nt
Cc1ccc(C(=O)Nc2ncnc3sc4c(c23)CCCCC4)cc1	31.1	i	i	i	i
O=C(Nc1cccc(NC(=O)c2ccc(-c3ccc(Br)cc3)o2)c1)c1ccco1	35.3	i	i	i	i
CCCCCNC(=O)c1c[nH]c2ccc(S(=O)(=O)N3CCC4(CC3)OCCO4)cc2c1=O	nt	i	nt	i	nt
CCOC(=O)c1ccccc1Nc1cn(C(C)=O)c2ccccc12	23	i	i	i	46
COc1cc2c(cc1OC)C(c1ccc3c(c1)OCO3)C1=C(CC(C)(C)CC1=O)N2 (stereo unspecified)	i	i	i	i	i
Cc1ccc2c(c1)cc(CN(Cc1ccco1)C(=O)COc1ccccc1)c1nnnn12	38	i	i	i	i
CCn1nc(C)c(/C=N/NC(=S)Nc2ccc(Cl)cc2Cl)c1C	nt	i	nt	3.8	nt
COC(=O)c1c(-c2ccc(C(C)(C)C)cc2)csc1NC(=O)C1C2CCC(O2)C1C(=O)O (stereo unspecified)	nt	i	nt	i	nt
CCC(=O)N1c2ccccc2-c2nnc(SC)nc2OC1c1ccc(N(C)C)cc1 (stereo unspecified)	i	i	i	i	i
Cc1cccc(NC(=O)c2cc(NC(=O)c3ccco3)ccc2N2CCCCC2)c1	i	i	26	i	i
Cc1ccc(S(=O)(=O)N2CCN(C(=O)CN3CCOCC3)C2c2ccccc2)cc1 (stereo unspecified)	7.1	i	i	i	i
OCCN1CCN(Cc2cc(Cl)c3cccnc3c2O)CC1	37	i	i	i	i

From PubChem BioAssay
